This passage reports Proliferation, inhibition and Activity results from ChEMBL document CHEMBL1139574, “Synthesis and biological evaluation of novel bisphosphonates with dual activities on bone in vitro” (2005).

What all share (format): functional
The species entered for assay [1] is Rattus norvegicus. Kind of assay: Proliferative activity on the of rat calvaria osteoblasts at concentration of 10e-6 M. A digest of the protocol: (§1)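 SD rat calvarial osteoblasts plated at 2 × 10⁴ cells/well and exposed to a range of bisphosphonate concentrations for 72 h. Proliferation read by MTT, absorbance at 492 nm. Proliferative ratio (%) = (treated − control)/control × 100. Mean ± SE, n = 3.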

The species named for assay [2] is Rattus norvegicus. Description: Proliferative activity on the of rat calvaria osteoblasts at concentration of 10e-7 M. The essentials: as §1
Assay [3] in a line: Inhibitory ratio of osteoclast precursor cells at concentration of 10e-7 M by staining with tartrate-resistant acid […]. The essentials:
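Osteoclast precursor cells plated at 5 × 10⁴ cells/well and cultured 8 days with or without bisphosphonate at 10^-7 M. Cells then TRAP-stained, and positive cells with three or more nuclei counted. Inhibitory ratio (%) = (control count − treated count)/control count × 100. Mean ± SE, n = 5.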

Assay [4] is filed under the species Rattus norvegicus. Description: Proliferative activity on the of rat calvaria osteoblasts at concentration of 10e-8 M. A digest of the protocol:
as §1

The species entered for assay [5] is Rattus norvegicus. Kind of assay: Proliferative activity on the of rat calvaria osteoblasts at concentration of 10e-5 M. A digest of the protocol: as §1
Assay [6] in a line: Inhibitory activity of bone gamma-carboxyglutamate (gla) protein (osteocalcin) was determined at concentration of 10e-9 M in cell lysates. A digest of the protocol: (§2)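 Newborn Sprague-Dawley rat calvarial osteoblast-enriched cultures seeded at 5 × 10³ cells/well and treated for 72 h. Osteocalcin measured in cell lysates by radioimmunoassay. Normalized to viable cell number from MTT. Mean ± SE, n = 5.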

The target in assay [7] is T1, Alkaline phosphatase, tissue-nonspecific isozyme (Rattus norvegicus) (UniProt P08289).
T1 sequence (whole entry): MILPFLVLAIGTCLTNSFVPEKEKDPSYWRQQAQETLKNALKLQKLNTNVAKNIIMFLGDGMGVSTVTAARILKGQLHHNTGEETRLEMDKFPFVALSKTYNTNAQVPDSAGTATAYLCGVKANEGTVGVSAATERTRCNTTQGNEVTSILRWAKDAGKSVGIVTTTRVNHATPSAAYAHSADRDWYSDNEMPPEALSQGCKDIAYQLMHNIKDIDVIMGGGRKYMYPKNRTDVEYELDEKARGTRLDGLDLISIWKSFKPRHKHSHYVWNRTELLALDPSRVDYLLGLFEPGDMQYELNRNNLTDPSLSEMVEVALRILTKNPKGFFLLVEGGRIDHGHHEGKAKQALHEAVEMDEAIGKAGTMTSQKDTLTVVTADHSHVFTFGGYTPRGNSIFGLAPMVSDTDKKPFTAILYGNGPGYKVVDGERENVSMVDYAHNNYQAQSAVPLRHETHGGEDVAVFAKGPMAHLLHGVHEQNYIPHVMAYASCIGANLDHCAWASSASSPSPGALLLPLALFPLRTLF
Description: Inhibitory activity of Alkaline phosphatase was determined at concentration of 10e-8 M using p-nitrophenylphosphate as the substrate. A digest of the protocol:
(§3)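 Primary osteoblast-enriched cells from newborn Sprague-Dawley rat calvaria, cultured in DMEM at 37 °C under 5% CO2. Seeded at 5 × 10³ cells/well and exposed to test agent for 72 h. Alkaline phosphatase activity measured with p-nitrophenylphosphate substrate. Values normalized to viable cell number from the MTT assay. Mean ± SE, n = 5.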

The target of assay [8] is T1, Alkaline phosphatase, tissue-nonspecific isozyme (Rattus norvegicus). Kind of assay: Inhibitory activity of Alkaline phosphatase was determined at concentration of 10e-7 M using p-nitrophenylphosphate as the substrate. The essentials:
as §3

The target is the same in assay [9]. Kind of assay: Inhibitory activity of Alkaline phosphatase was determined at concentration of 10e-6 M using p-nitrophenylphosphate as the substrate. A digest of the protocol:
as §3

The nature of assay [10]: Inhibitory activity of bone gamma-carboxyglutamate (gla) protein (osteocalcin) was determined at concentration of 10e-6 M in cell lysates. The essentials: as §2
Assay [11] can be described thus: Inhibitory activity of bone gamma-carboxyglutamate (gla) protein (osteocalcin) was determined at concentration of 10e-7 M in cell lysates. A digest of the protocol: as §2
Assay [12] in a line: Inhibitory activity of bone gamma-carboxyglutamate (gla) protein (osteocalcin) was determined at concentration of 10e-8 M in cell lysates. The essentials: as §2
Assay [13] addresses T1, Alkaline phosphatase, tissue-nonspecific isozyme (Rattus norvegicus). Description: Inhibitory activity of Alkaline phosphatase was determined at concentration of 10e-9 M using p-nitrophenylphosphate as the substrate. The essentials: as §3

Turning to `O=C(NCCC(O)(P(=O)([O-])O)P(=O)([O-])O)c1ccc2c(c1)OCO2.[Na+].[Na+]`, the Proliferation in assay [1] was -8.3%; in assay [2] it was -7.3%; in assay [4], -0.2%; in assay [5] it was 9.3%. In addition, the inhibition (as a rule, the drop in the measured response relative to a control, in per cent) at 0.1 µM in assay [3] was 60.2%.

With `COc1cccc(C(=O)NCCC(O)(P(=O)([O-])O)P(=O)([O-])O)c1OC.[Na+].[Na+]`, the Proliferation in assay [1] is on record as 47.4%; in [2], 74.4%; in assay [4], 26.6%; in assay [5] it was 35.2%. Moreover, the Activity in [6] stood at 4.07; in [7] it was 0.75; in [8], 2.15; in assay [9], 3.6; in assay [10], 11.7; in assay [11], 8.63. Besides, the results for the Activity in [12] and in assay [13] were 4.73 and 0.56, respectively. Besides, the inhibition at 0.1 µM in assay [3] is 68.1%.

For the compound `Cc1ccccc1C(=O)NCCCCCC(O)(P(=O)(O)O)P(=O)(O)O`, the inhibition at 0.1 µM in assay [3] came out at 9.4%.

On to `Cc1ccc(C(=O)NCCC(O)(P(=O)(O)O)P(=O)(O)O)cc1`, for which the inhibition at 0.1 µM in [3] worked out at 30.4%.

As for `Cc1ccccc1C(=O)NCCCC(O)(P(=O)(O)O)P(=O)(O)O`, the inhibition at 0.1 µM in [3] amounted to 30.3%.

For the compound `COc1cc([N+](=O)[O-])cc(C(=O)NCCC(O)(P(=O)([O-])O)P(=O)([O-])O)c1OC.[Na+].[Na+]`, the Proliferation is recorded as -1.5% in assay [1], 21.4% in assay [2], -0.8% in assay [4] and 17.7% in [5]. For the same compound, the inhibition at 0.1 µM in assay [3] stood at 64.4%.

Consider `O=C(NCCCC(O)(P(=O)(O)O)P(=O)(O)O)c1ccccc1`, for which the inhibition at 0.1 µM in assay [3] came to 35.6%.

In the case of `O=C(NCCCCCC(O)(P(=O)(O)O)P(=O)(O)O)c1cccc(Cl)c1`, the inhibition at 0.1 µM in assay [3] was 15.9%.

As for `COc1ccc(C(=O)NCCCCCC(O)(P(=O)(O)O)P(=O)(O)O)cc1`, the inhibition at 0.1 µM in [3] amounted to 39%.

For `COc1cccc(C(=O)NCCCC(O)(P(=O)([O-])O)P(=O)([O-])O)c1.[Na+].[Na+]`, the Proliferation in [1] is listed as -5.5%; in assay [2], -12.4%; in assay [4] it was 3.7%; in assay [5] it was 0.7%. Besides, the inhibition at 0.1 µM in assay [3] worked out at 34.2%.

Regarding `O=C(NCCC(O)(P(=O)(O)O)P(=O)(O)O)c1ccccc1`, the inhibition at 0.1 µM in [3] came out at 9.5%.

As for `COc1cccc(C(=O)NCCC(O)(P(=O)([O-])O)P(=O)([O-])O)c1.[Na+].[Na+]`, the Proliferation in assay [1] is on record as 7.1%; in [2], -5.5%; in assay [4] it was 0.6%; in assay [5], 8.9%. Further, the inhibition at 0.1 µM in assay [3] is 26.9%.
